# Assay results: ChEMBL document CHEMBL4020844, “Regio- and Stereospecific Synthesis of Oridonin D-Ring Aziridinated Analogues for the Treatment of Triple-Negative Breast Cancer via Mediated Irreversible Covalent Warheads” (J Med Chem, 2018)
# The source made the active and inactive calls. The rule behind the calls is not given here.
# Columns and labels:
# [1] = system: MDA-MB-231; test: Induction of apoptosis in human MDA-MB-231 cells assessed as live cells at 10 uM after 48 hrs by Annexin V-FITC/propidium iodide staining based flow cytometry (reference value: 90.35%); assay type: functional
# [2] = system: MDA-MB-231; test: Induction of apoptosis in human MDA-MB-231 cells assessed as dead cells at 10 uM after 48 hrs by Annexin V-FITC/propidium iodide staining based flow cytometry (reference value: 1.5%); assay type: functional
# [3] = system: MDA-MB-231; test: Induction of apoptosis in human MDA-MB-231 cells assessed as dead cells at 1 uM after 48 hrs by Annexin V-FITC/propidium iodide staining based flow cytometry (reference value: 1.5%); assay type: functional
# [4] = system: MDA-MB-231; test: Downregulation of NF-kB p65 protein expression in human MDA-MB-231 cells after 48 hrs by Western blot analysis; assay type: functional, cell-based
# In short: (§1)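 MDA-MB-231 cells were exposed to DMSO or compound at several concentrations for 48 h, then lysed. Protein was measured by Bradford with a BSA standard. 40 μg total protein was run on SDS-PAGE and transferred to nitrocellulose, then blocked with 5% milk. Primary antibodies were applied overnight: Bcl-2 1:200, cleaved PARP 1:500, NF-κB 1:1000, Bax 1:1000, β-actin 1:2000. Detection was by ECL.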
# [5] = system: MDA-MB-231; test: Induction of apoptosis in human MDA-MB-231 cells assessed as live cells at 1 uM after 48 hrs by Annexin V-FITC/propidium iodide staining based flow cytometry (reference value: 90.35%); assay type: functional
# [6] = system: SK-BR-3; test: Inhibition of colony formation in human SK-BR-3 cells after 2 weeks by crystal violet staining based assay; assay type: functional, cell-based
# In short: (§2)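 Cells were seeded at 600 per well (MDA-MB-231) or 800 per well (MDA-MB-468, SK-BR3, MCF-7). After 24 h they were exposed to 1, 5, 10, 15 or 20 μM, or DMSO, with medium plus compound renewed every 72 h for 2 weeks. Wells were PBS-washed, stained with 0.01% crystal violet for 10 min, washed, dried and photographed.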
# [7] = system: MCF7; test: Inhibition of colony formation in human MCF7 cells after 2 weeks by crystal violet staining based assay; assay type: functional, cell-based; in short: as §2
# [8] = system: MDA-MB-231; test: Induction of apoptosis in human MDA-MB-231 cells assessed as dead cells at 5 uM after 48 hrs by Annexin V-FITC/propidium iodide staining based flow cytometry (reference value: 1.5%); assay type: functional
# [9] = system: MDA-MB-231; test: Induction of apoptosis in human MDA-MB-231 cells assessed as early apoptotic cells at 15 uM after 48 hrs by Annexin V-FITC/propidium iodide staining based flow cytometry (reference value: 1.85%); assay type: functional
# [10] = Glutathione reactivity in pH 7.4 deuterated phosphate buffer assessed as reaction half life at 10 mg up to 120 mins in presence of 1.5 to 2 equiv of GSH by 1H NMR analysis; assay type: physicochemical; conditions: pH 7.4, 2 h
# In short: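 Glutathione (1.5–2 equiv) was incubated with compound at 37°C in DMSO-d6 mixed with sodium phosphate buffer in D2O, pH 7.4. Reactivity was monitored by 1H NMR.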
# [11] = system: MDA-MB-231; test: Induction of apoptosis in human MDA-MB-231 cells assessed as early apoptotic cells at 5 uM after 48 hrs by Annexin V-FITC/propidium iodide staining based flow cytometry (reference value: 1.85%); assay type: functional
# [12] = system: MDA-MB-231; test: Induction of apoptosis in human MDA-MB-231 cells assessed as live cells at 5 uM after 48 hrs by Annexin V-FITC/propidium iodide staining based flow cytometry (reference value: 90.35%); assay type: functional
# [13] = system: MDA-MB-231; test: Inhibition of colony formation in human MDA-MB-231 cells after 2 weeks by crystal violet staining based assay; assay type: functional, cell-based; in short: as §2
# [14] = system: MDA-MB-231; test: Induction of apoptosis in human MDA-MB-231 cells assessed as late apoptotic cells at 5 uM after 48 hrs by Annexin V-FITC/propidium iodide staining based flow cytometry (reference value: 6.3%); assay type: functional
# [15] = system: MDA-MB-231; test: Induction of apoptosis in human MDA-MB-231 cells assessed as early apoptotic cells at 10 uM after 48 hrs by Annexin V-FITC/propidium iodide staining based flow cytometry (reference value: 1.85%); assay type: functional
# [16] = system: MDA-MB-231; test: Induction of apoptosis in human MDA-MB-231 cells after 48 hrs by Annexin V-FITC/propidium iodide staining based flow cytometry; assay type: functional, cell-based
# [17] = system: MDA-MB-231; test: Induction of apoptosis in human MDA-MB-231 cells assessed as early apoptotic cells at 1 uM after 48 hrs by Annexin V-FITC/propidium iodide staining based flow cytometry (reference value: 1.85%); assay type: functional
# [18] = system: MDA-MB-231; test: Induction of apoptosis in human MDA-MB-231 cells assessed as dead cells at 20 uM after 48 hrs by Annexin V-FITC/propidium iodide staining based flow cytometry (reference value: 1.5%); assay type: functional
# [19] = system: MCF-10A; test: Antiproliferative activity against human MCF10A cells up to 100 uM after 48 hrs by MTT assay
# [20] = system: MDA-MB-231; test: Induction of apoptosis in human MDA-MB-231 cells assessed as live cells at 20 uM after 48 hrs by Annexin V-FITC/propidium iodide staining based flow cytometry (reference value: 90.35%); assay type: functional
# [21] = system: MDA-MB-231; test: Induction of apoptosis in human MDA-MB-231 cells assessed as upregulation of cleaved PARP after 48 hrs by Western blot analysis; assay type: functional, cell-based; in short: as §1
# [22] = system: MDA-MB-231; test: Induction of apoptosis in human MDA-MB-231 cells assessed as late apoptotic cells at 15 uM after 48 hrs by Annexin V-FITC/propidium iodide staining based flow cytometry (reference value: 6.3%); assay type: functional
# [23] = system: MCF7; test: Antiproliferative activity against human MCF7 cells after 72 hrs by MTT assay; assay type: functional, cell-based
# In short: (§3)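 MTT proliferation assay. Cells were seeded at 1 × 10^4 per well and exposed to DMSO or compound at 0.1, 0.33, 1.0, 3.3 and 10 μM for 72 h. MTT reagent was added, and OD at 560 nm was read after 1 h at 37°C. Each concentration was tested in quadruplicate wells.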
# [24] = system: MDA-MB-468; test: Antiproliferative activity against human MDA-MB-468 cells after 72 hrs by MTT assay; assay type: functional, cell-based; in short: as §3
# [25] = system: MDA-MB-231; test: Induction of apoptosis in human MDA-MB-231 cells assessed as late apoptotic cells at 20 uM after 48 hrs by Annexin V-FITC/propidium iodide staining based flow cytometry (reference value: 6.3%); assay type: functional
# [26] = system: SK-BR-3; test: Antiproliferative activity against human SK-BR-3 cells after 72 hrs by MTT assay; assay type: functional, cell-based; in short: as §3
# [27] = system: MDA-MB-231; test: Induction of apoptosis in human MDA-MB-231 cells assessed as early apoptotic cells at 20 uM after 48 hrs by Annexin V-FITC/propidium iodide staining based flow cytometry (reference value: 1.85%); assay type: functional
# [28] = system: MDA-MB-468; test: Inhibition of colony formation in human MDA-MB-468 cells after 2 weeks by crystal violet staining based assay; assay type: functional, cell-based; in short: as §2
# [29] = system: MDA-MB-231; test: Induction of apoptosis in human MDA-MB-231 cells assessed as reduction in Bcl2 to Bax ratio at 1 to 20 uM after 48 hrs by Western blot analysis; assay type: functional, cell-based; in short: as §1
# [30] = system: MDA-MB-231; test: Induction of apoptosis in human MDA-MB-231 cells assessed as live cells at 15 uM after 48 hrs by Annexin V-FITC/propidium iodide staining based flow cytometry (reference value: 90.35%); assay type: functional
# [31] = system: MDA-MB-231; test: Induction of apoptosis in human MDA-MB-231 cells assessed as late apoptotic cells at 10 uM after 48 hrs by Annexin V-FITC/propidium iodide staining based flow cytometry (reference value: 6.3%); assay type: functional
# [32] = system: MDA-MB-231; test: Antitumor activity against human MDA-MB-231 cells xenografted in nude mouse assessed as tumor growth inhibition at 10 to 15 mg/kg, ip daily for 10 days; assay type: functional, organism-based
# In short: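 Orthotopic model: female nude mice, 6–8 weeks old. MDA-MB-231 cells (1.0 × 10^6 in PBS) were injected into the no. 3 mammary fat pad, and mice were randomized into 4 groups. Once tumors reached 80–100 mm3, mice received 10 or 15 mg/kg daily by intraperitoneal injection in DMSO vehicle. Tumor volume (0.5 × L × W2) and body weight were measured daily. Mean ± SEM.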
# [33] = system: MDA-MB-231; test: Antiproliferative activity against human MDA-MB-231 cells after 72 hrs by MTT assay; assay type: functional, cell-based; in short: as §3
# [34] = system: MDA-MB-231; test: Induction of apoptosis in human MDA-MB-231 cells assessed as late apoptotic cells at 1 uM after 48 hrs by Annexin V-FITC/propidium iodide staining based flow cytometry (reference value: 6.3%); assay type: functional
# [35] = Glutathione reactivity in pH 7.4 deuterated phosphate buffer assessed as GSH adduct formation at 10 mg after 1 hr in presence of 1.5 to 2 equiv of GSH by HRMS analysis
smiles,measurement,setting,value
C=CC(=O)N1CC12C(=O)[C@@]13[C@@H]4OC(C)(C)O[C@@]15OC[C@@]1([C@H]([C@@H]5O)C(C)(C)CC[C@@H]1O)[C@@H]3CC[C@H]42 (some centres not stated),Activity,[1],79.05%
same,Activity,[2],2.75%
same,Activity,[3],1.95%
same,Activity,[4],Dose-dependent effect
same,Activity,[5],89.5%
same,inhibition,[6],Active
same,inhibition,[7],Active
same,Activity,[8],1.75%
same,Activity,[9],5.2%
same,t1/2,[10],30 to 60 min
same,Activity,[11],3.6%
same,Activity,[12],87.95%
same,inhibition,[13],Active
same,Activity,[14],6.7%
same,Activity,[15],5.45%
same,Activity,[16],Dose-dependent effect
same,Activity,[17],2.5%
same,Activity,[18],2.05%
same,Activity,[19],Non-Toxic
same,Activity,[20],50.35%
same,Activity,[21],Dose-dependent effect
same,Activity,[22],21.6%
same,Activity,[23],Dose-dependent effect
same,IC50,"[23]; MCF7, 72 h",9.39 µM
same,Activity,[24],Dose-dependent effect
same,Activity,[25],44.65%
same,Activity,[26],Dose-dependent effect
same,Activity,[27],2.95%
same,inhibition,[28],Active
same,Activity,[29],Active
same,Activity,[30],70.25%
same,Activity,[31],12.75%
same,TGI,[32],Active
same,Activity,[33],Dose-dependent effect
same,IC50,"[33]; MDA-MB-231, 72 h",8.32 µM
same,Activity,[34],6.05%
same,Drug metabolism,[35],Metabolite detected
